The values that follow come from ChEMBL document CHEMBL1629645 (Antimicrob Agents Chemother, 2009).

A short description of data set [1]: AUC (0 to 24 hrs) in cage fluid of Albino guiena pig at 10 mg/kg, ip. The class given is ADME, organism-based, Cavia porcellus. On the set-up: time < 24 hr, dose 10 mg/kg, route intraperitoneal. The note with it: guinea pig.
Data set [2] can be described thus: Half life in cage fluid of Albino guiena pig at 10 mg/kg, ip. The data set is classed as ADME, organism-based, Cavia porcellus. On the set-up: dose 10 mg/kg, route intraperitoneal. The following applies: guinea pig, in vivo.
Data set [3] can be described thus: Tmax in cage fluid of Albino guiena pig at 10 mg/kg, ip. The class given is ADME, organism-based, Cavia porcellus. On the set-up: dose 10 mg/kg, route intraperitoneal. The note with it: guinea pig.
Data set [4] is described as follows: Cmin in cage fluid of Albino guiena pig at 10 mg/kg, ip after 12 hrs. The class given is ADME, organism-based, Cavia porcellus. On the set-up: dose 10 mg/kg, route intraperitoneal. The note with it: guinea pig, read-out: Cmin.
A short description of data set [5]: Cmax in cage fluid of Albino guiena pig at 10 mg/kg, ip after 12 hrs. The data set is classed as ADME, organism-based, Cavia porcellus, Interstitial fluid. Details: dose 10 mg/kg, route intraperitoneal. The note with it: guinea pig.
The subject of data set [6] is Staphylococcus aureus. The data set is described as follows: Antibacterial activity against methicillin-resistant Staphylococcus aureus ATCC 43300 during stationary growth phase by macrodilution method. The data set is classed as functional.
In data set [7] the test system is Staphylococcus aureus. As to the kind of experiment: Antibacterial activity against methicillin-resistant Staphylococcus aureus ATCC 43300 during logarithmic growth phase by macrodilution method. The data set is classed as functional.
In data set [8] the test system is Staphylococcus aureus. The data set is described as follows: Antibacterial activity against methicillin-resistant Staphylococcus aureus ATCC 43300 by macrodilution method. The class given is functional. In short, it runs like this:
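Broth macrodilution MIC in Mueller-Hinton broth per CLSI. Inoculum 1 × 10^5 to 5 × 10^5 CFU/ml. Ten twofold drug dilutions, 18 h at 37°C without shaking. MIC is the lowest concentration with no visible growth. Triplicate.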

For `C[C@H]1COc2c(N3CCN(C)CC3)c(F)cc3c(=O)c(C(=O)O)cn1c23.C[C@H]1COc2c(N3CCN(C)CC3)c(F)cc3c(=O)c(C(=O)O)cn1c23.O` [LEVOFLOXACIN], the AUC(0-t) (commonly exposure summed from dosing to a finite time, without extrapolation to infinity) at 24 h in data set [1] worked out at 6100 ng·h/mL. The t1/2 in data set [2] was 4.2 h. Also, the Tmax (usually the time at which the peak concentration occurs) in data set [3] came out at 2.5 h. Further, the concentration at 12 h in data set [4] came out at 300 ng/mL. For the same compound, in data set [5], the highest level (Cmax) was 1500 ng/mL. In addition, the MBC – broadly, the smallest concentration meeting the test's criterion for killing – against Staphylococcus aureus [6] was greater than 20 µg/mL; with Staphylococcus aureus [7], 0.63 µg/mL. Also, it took 0.16 µg/mL to inhibit growth against Staphylococcus aureus [8] (MIC).
